Screening data: PubChem, several laboratories
iPSC survival up – enhancers of human iPSC single-cell survival. hiPSC single-cell survival, ATPlite luminescence; 100% = ROCK inhibitor wells, 0% = DMSO. survival enhancement, % at 20 µM. hit rate 0.044% among 360,000; in the data active means survival enhancement above about 18%;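 further: cells exposed to compounds for 16 hours before the ATP read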
MC4R antagonist – antagonists of human melanocortin 4 receptor (MC4R). MC4R-expressing cells, MTII-stimulated cAMP, LANCE TR-FRET. hit rate 0.48% among 360,000. P32245. inhibition, % at 6.5 µM;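 active means inhibition above its plate's cutoff, the mean of tested wells on that plate plus 3 SD, cut at about 29% in these data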;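 further: 0% = Melanotan II alone and 100% = Melanotan II plus saturating MCL0020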
Target sequence (P32245 whole entry, looked up): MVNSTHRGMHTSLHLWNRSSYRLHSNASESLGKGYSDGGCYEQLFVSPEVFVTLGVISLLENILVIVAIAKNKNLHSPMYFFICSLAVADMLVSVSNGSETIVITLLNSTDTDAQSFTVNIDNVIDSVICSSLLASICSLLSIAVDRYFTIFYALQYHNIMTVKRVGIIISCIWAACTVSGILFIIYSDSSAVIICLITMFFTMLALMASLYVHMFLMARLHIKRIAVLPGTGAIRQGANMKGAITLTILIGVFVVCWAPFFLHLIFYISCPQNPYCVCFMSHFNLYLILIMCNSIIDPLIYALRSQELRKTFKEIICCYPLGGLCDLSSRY
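Assay system: U2OS-MC4R stable cell line; Also added: Melanotan II; Technique: Eu-cAMP/anti-cAMP TR-FRET, emission 671 nm; Times: 30-min compound, 1-h challenge, 1-h detection, room temperature.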
Tb MetRS inh – Trypanosoma brucei MetRS inhibition; purified T. brucei MetRS, ATP depletion, Kinase-Glo luminescence; inhibition, % at 11.9 µM; hit rate 0.4% among 360,000; AID 624268;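 active means inhibition above a per-plate cutoff of the control wells' mean inhibition plus 3 SD, cut at about 5.5% in these data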;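 further: 0% = DMSO wells median and 100% = median of wells with control inhibitor compound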
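Assay system: T. brucei methionyl-tRNA synthetase, purified | Medium: HEPES buffer with MgCl2, KCl, DTT, spermine, BSA, pyrophosphatase | Compound: 11.9 µM single point | Incubation: 15 min enzyme-compound preincubation, 2 h reaction, 10 min detection, 25 °C | Measured by: Kinase-Glo luciferase luminescence reporting remaining unconsumed ATP | Measure: % inhibition normalized to control-well medians | Replication: Singlicate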
ABCB6 inh 2 – human ABCB6 transporter inhibition. K562-ABCB6 porphyrin accumulation, flow cytometry, 1 h; hits give low values. fluorescence ratio to DMSO, % at 10 µM. hit rate 0.19% among 360,000. AID 602162;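 active means fluorescence ratio to DMSO below 75%, the collection mean minus 3 SD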;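 further: signal is porphyrin accumulated inside mitochondria; 100% equals median channel fluorescence of DMSO control wells; lower ratio means ABCB6 inhibition with less porphyrin fluorescence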
MC4R barr agon – activates human MC4R beta-arrestin recruitment; hit rate 0.98% among 360,000; U2OS MC4R beta-arrestin complementation, luminescence; percent of melanotan II response, DMSO zero; activation, % at 8.9 µM; P32245;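 active means activation above a per-plate cutoff, the mean activation of sample wells on that plate plus 3 SD, cut at about 8% in these data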
Granule exo inh – blocks lytic granule exocytosis | hit rate 0.66% among 360,000 | TALL-104 LAMP-1 surface exposure, flow cytometry; cells stimulated with thapsigargin and PMA | AID 651702 | inhibition, % at 10 µM;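 active means inhibition above about 55%, limit read from the data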
Exocytosis CP01 – lytic granule exocytosis inhibition; shares compounds with Granule exo inh; TALL-104 cells, LAMP-1 externalization, flow cytometry; stimulated with PMA plus thapsigargin; inhibition, % at 10 µM; hit rate 11% among 1,500; AID 651954; in the data active means inhibition above about 60%;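 further: 0% = stimulated vehicle wells and 100% = unstimulated wells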
Starred values were filed as active, the others as inactive; x = no result shown. This is a sample that favours compounds with a hit; in the whole collection about 2.6% have one here.

SMILES | iPSC survival up | MC4R antagonist | Tb MetRS inh | ABCB6 inh 2 | MC4R barr agon | Granule exo inh | Exocytosis CP01
CCOc1ccccc1NC(=O)COC(=O)C(CC)c1ccccc1 (centres undefined) | -2 | 9 | 0 | 90 | -1 | 5 | x
O=C(CCNC(=O)c1ccc(Br)cc1)NNC(=O)C1COc2ccccc2O1 (centres undefined) | 0 | -1 | 0 | 100 | -2 | -1 | x
O=C(Oc1ccc(/C=N/NC(=O)c2ccccn2)cc1)c1cccc(F)c1 | 0 | -5 | 0 | 102 | -3 | 1 | x
CCCCOn1c(C)c(C(=O)OCC)c2c3nonc3ccc21 | -2 | 3 | -1 | 96 | -1 | 87* | 36
CC(c1ccon1)N(C)Cc1c(C(=O)N(C)Cc2ccccc2)nc2ccccn12 (centres undefined) | -2 | 21 | 0 | 101 | -1 | 71* | -4
COc1cc(-c2cc(C(=O)Nc3ccccc3N3CCOCC3)c3ccccc3n2)cc(OC)c1OC | -2 | 6 | 0 | 99 | 1 | -4 | x
Oc1ccccc1-c1nc(NC2CCCC2)c2ccccc2n1 | 0 | 19 | 0 | 101 | 1 | 64* | -5
COC(=O)Nc1ccc2ncn(C)c(=O)c2c1 | -1 | 7 | 0 | 100 | -1 | -3 | x
CCn1c(-c2ccccc2)c[nH]c1=S | 0 | 1 | -1 | 97 | 0 | 1 | x
COC(=O)c1ccc2c(=O)[nH]c(COC(=O)c3[nH]c(C)c(C(C)=O)c3C)nc2c1 | 2 | 24 | 0 | 92 | -1 | 9 | x
CC(Sc1ncccn1)C(=O)NNC(=O)c1cccc(Cl)c1 (centres undefined) | 0 | -1 | 0 | 99 | 4 | -6 | x
COc1cc(/C=C/C(=O)C2C(=O)C=C(C)OC2=O)cc(OC)c1O (centres undefined) | -2 | 4 | 0 | 99 | 0 | -6 | x
CC(Nc1nc(-c2cccnc2)nc2ccccc12)c1ccc(F)cc1 (centres undefined) | 0 | 3 | 1 | 92 | 1 | 65* | -3
Cn1c(NCC(O)c2ccccc2)nc2c1c(=O)n(Cc1ccc(Cl)c(Cl)c1)c(=O)n2C (centres undefined) | -1 | 7 | 0 | 95 | 5 | 92* | 14
CCCCCCNCC(=O)N1CCC(Cc2ccccc2)CC1 | 0 | 12 | 0 | 96 | 2 | 70* | -13
Cc1cccc(CCN(CC(=O)NCc2ccc(F)cc2)C(=O)c2csnn2)c1 | 0 | 4 | -1 | 94 | 1 | 68* | -4
Cn1cc(-c2cccc3nncn23)cn1 | 1 | -3 | 0 | 93 | 0 | 14 | x
COc1c2ccoc2c(OC[C@@H](O)C(C)(C)O)c2oc(=O)ccc12 | 6 | 4 | 0 | 104 | 0 | 63* | -5
c1ccc(OCCN2CCN(C(c3ccccc3)c3ccccc3)CC2)cc1 | 0 | -5 | -1 | 93 | 0 | 84* | -5
Cc1onc(-c2c(F)cccc2Cl)c1C(=O)Nc1sc2c(c1C(N)=O)CCC2 | -2 | -4 | -1 | 97 | -1 | 56* | 7
CCC(=O)c1ccc(OCC(=O)NNC(=O)c2cc(C)oc2C)cc1 | 0 | 2 | -1 | 98 | 0 | -3 | x
COc1ccc(C(C)=O)cc1CN(c1ccccc1OC)S(=O)(=O)c1cccs1 | -1 | 22 | 0 | 102 | 0 | 92* | -6
COc1ccc(OC)c(NC(=O)c2ccccc2N(C)S(=O)(=O)c2ccc(C)cc2)c1 | 0 | 7 | -1 | 92 | 0 | 61* | -13
Cc1cc(C)n(CC(=O)NNC(=O)COc2ccc(Cl)cc2Cl)n1 | 0 | 0 | 0 | 97 | -1 | 4 | x
COc1ccccc1C(=O)Nc1ccccc1SC(=O)c1ccccc1OC | 0 | -17 | 1 | 96 | 0 | 91* | 33
SMILES | iPSC survival up | MC4R antagonist | Tb MetRS inh | ABCB6 inh 2 | MC4R barr agon | Granule exo inh | Exocytosis CP01
Cc1ccc(S(=O)(=O)n2cnc3cc([N+](=O)[O-])ccc32)cc1C | 0 | 4 | 0 | 93 | -2 | -2 | x
O=C(Nc1ccccc1N1CCCC1)c1ccccc1Cl | 1 | -3 | -1 | 96 | 1 | 5 | x
COc1cccc(-c2nc(N3CCCCC3)c3ccccc3n2)c1O | 1 | 24 | 0 | 96 | -1 | 77* | 9
O=C(N/N=C/c1ccc(-c2cccc([N+](=O)[O-])c2)o1)[C@H]1C[C@@H]1c1ccccc1 | 0 | 14 | 0 | 96 | 2 | -1 | x
Cc1ccsc1/C=C1\SC(N2CC(C)OC(C)C2)=NC1=O (centres undefined) | -2 | -19 | -1 | 91 | -2 | 1 | x
O=C(Nc1nc(-c2nc3ccccc3s2)cs1)c1ccc(S(=O)(=O)N2CCOCC2)cc1 | 1 | 14 | -1 | 90 | 6 | 62* | 8
COCCCn1c(SCc2ccccc2)nc2cc(OC)c(OC)cc2c1=N | -1 | -11 | 0 | 99 | 3 | 84* | -13
Cc1ccc(-c2nn(-c3ccccc3)cc2CNCc2ccccc2)cc1 | -2 | 0 | 0 | 102 | 9.5* | 70* | 92*
CC(C)Cn1c(N)c(S(=O)(=O)c2cccs2)c2nc3ccccc3nc21 | -4 | 2 | 0 | 111 | -1 | 80* | -11
CCOC(=O)C1(CCOc2ccccc2)CCN(Cc2cccc(OC)c2OC)CC1 | -1 | -2 | -1 | 99 | 2 | 75* | -10
O=C(Nc1cccnc1)NC1CCCCC1 | -1 | 3 | 1 | 97 | -5 | -3 | x
COc1ccc(C(=O)Nc2cc(C)nn2-c2cccc(F)c2)cc1 | 0 | -2 | 0 | 100 | -1 | 2 | x
CC(C)Oc1ccc(C(=O)CCN2CCOCC2)cc1 | 0 | 8 | -1 | 94 | 0 | 59* | -11
CCCCn1c(=O)[nH]c(=O)c2c1nc(-c1ccc(-c3ccccc3Br)o1)n2CCOC | 8 | 6 | -1 | 113 | 0 | 56* | 59
COC(=O)c1cc(=O)n(-c2ccccc2)c(=Nc2ccccc2)s1 | 0 | 11 | -2 | 103 | 3 | 6 | x
CCOC(=O)C(Cc1ccccc1)NC(=O)CCc1nnc2ccc(N3CCCCC3)nn12 (centres undefined) | 0 | 13 | 0 | 105 | 0 | -4 | x
Nc1c(C(=O)NCc2ccc3c(c2)OCO3)nnn1Cc1cccc(F)c1 | 0 | 1 | 0 | 100 | -1 | -2 | x
O=C(Cn1cnc2c(NCc3ccccc3)ncnc21)NCc1nc2ccccc2[nH]1 | -1 | -3 | 0 | 95 | -3 | -4 | x
COC(=O)/C=C/c1c(C)nc(NCc2ccccc2)nc1Cl | 1 | 8 | 0 | 102 | -1 | 10 | x
Oc1ccc(-c2c(-c3ccsc3)sc3ccccc23)cc1 | -3 | 8 | -1 | 102 | -2 | 87* | -3
COc1ccc(C(CNC(=O)Cc2ccc(-c3ccccc3)cc2)N(C)C)cc1 (centres undefined) | 0 | 9 | -1 | 99 | 0 | 62* | -14
